How the values were obtained:
[1] = Lag time between the addition of compound (30 uM) and the first appearance of chromophore; format: ADME
Procedure, shortened: (§1)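 Rabbit liver microsomes at 2 mg protein/mL with 0.1 mM EDTA, 37 °C, substrate 30 μM. Complex formation started with 0.4 mM NADPH and followed by dual-wavelength absorbance, 457 vs 500 nm. Initial rate is the initial slope, ΔA×10^4 per nmol P-450 per min. Extent is the plateau absorbance. Lag is the time from NADPH addition to first 457-nm chromophore. Triplicate or single runs.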

[2] = Initial rates of formation of metabolic intermediate Cytochrome P-450 at compound concentration of 7.5-180 uM; format: ADME
Procedure, shortened: (§2)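 Rabbit liver microsomes at 2 mg protein/mL with 0.1 mM EDTA, 37 °C, NADPH-dependent. Substrate tested at several concentrations. ΔA457–500 nm followed against time. Rate is the initial slope per nmol P-450 per min; extent is the plateau absorbance. Runs disturbed by a transient 450-nm species were discarded.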

Cytochrome P450 2C19 [3] = biological target: T1, Cytochrome P450 2C19 (Homo sapiens, UniProt P33261); test: Apparent binding affinity of compound (10.8-60.0 uM) in Cytochrome P450 binding; format: ADME, Oryctolagus cuniculus; settings: read-out: Ks
[4] = Initial rates of formation of metabolic intermediate Cytochrome P-450 at compound concentration of 30 uM; format: ADME; procedure, shortened: as §1
[5] = Extent rates of formation of metabolic intermediate Cytochrome P-450 at compound concentration of 7.5-180 uM; format: ADME; procedure, shortened: as §2
[6] = Extent rates of formation of metabolic intermediate Cytochrome P-450 at compound concentration of 30 uM; format: ADME; procedure, shortened: as §1
[7] = Initial rates of formation of metabolic intermediate Cytochrome P-450 with compound concentration of 30 uM; format: ADME
Procedure, shortened: (§3)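 Cross-inhibition in NADPH-supplemented rabbit liver microsomes at 37 °C. Preincubation with amine at 30, 150 or 300 μM while 457-nm complex formation was monitored. Once it plateaued (6–8 min), racemic hydroxylamine was added at 300 μM. Initial rate and plateau extent were read from ΔA457–500 nm vs time, per nmol P-450.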

[8] = Initial rates of formation of metabolic intermediate Cytochrome P-450 with compound concentration of 300 uM; format: ADME; procedure, shortened: as §3
[9] = Initial rates of formation of metabolic intermediate Cytochrome P-450 with compound concentration of 150 uM; format: ADME; procedure, shortened: as §3
Cytochrome P450 2C19 [10] = biological target: T1, Cytochrome P450 2C19; test: Apparent binding affinity of compound (15.0-45.0 uM) in Cytochrome P450 binding; format: ADME, Oryctolagus cuniculus; settings: read-out: Ks
[11] = Extent rates of formation of metabolic intermediate Cytochrome P-450 at compound concentration of 15-180 uM; format: ADME; procedure, shortened: as §2
[12] = Initial rates of formation of metabolic intermediate Cytochrome P-450 at compound concentration of 15-180 uM; format: ADME; procedure, shortened: as §2

T1 sequence (P33261 whole entry): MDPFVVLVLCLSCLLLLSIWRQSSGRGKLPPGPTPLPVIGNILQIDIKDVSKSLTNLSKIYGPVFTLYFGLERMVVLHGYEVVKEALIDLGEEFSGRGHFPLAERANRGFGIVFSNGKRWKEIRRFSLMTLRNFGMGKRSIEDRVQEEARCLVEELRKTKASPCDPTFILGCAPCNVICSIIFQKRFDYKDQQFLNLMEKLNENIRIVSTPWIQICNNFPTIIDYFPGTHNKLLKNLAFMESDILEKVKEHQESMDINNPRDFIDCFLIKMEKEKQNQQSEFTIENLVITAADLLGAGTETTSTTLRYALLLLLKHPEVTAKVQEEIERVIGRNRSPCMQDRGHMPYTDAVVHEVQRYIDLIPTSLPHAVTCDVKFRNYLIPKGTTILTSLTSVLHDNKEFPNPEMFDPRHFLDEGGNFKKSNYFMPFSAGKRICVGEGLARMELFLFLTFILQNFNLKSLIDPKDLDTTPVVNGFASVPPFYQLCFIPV

Compound | Lag time [1] | Rate [2] | Kd (Cytochrome P450 2C19 [3]) | Rate [4] | Rate [5] | Rate [6] | Rate [7] | Rate [8] | Rate [9] | Extent [6] | Kd (Cytochrome P450 2C19 [10]) | Rate [11] | Rate [12]
COc1cc(C[C@@H](C)NO)c(OC)cc1C | 0 s | 30 | 22 µM | 182 | 23 | 124 | – | – | – | – | – | – | –
COc1cc(C[C@@H](C)N)c(OC)cc1C.COc1cc(C[C@H](C)N)c(OC)cc1C | 138 s | – | – | 4.8 | – | – | 1.8 | 1.2 | 1.6 | 30 | – | – | –
COc1cc(C[C@H](C)NO)c(OC)cc1C | 0 s | – | – | 211 | – | 161 | – | – | – | – | 68 µM | 34 | 66
